# Screening results deposited in PubChem by several laboratories.
# In the library only some 1.3% were active in any assay of this set; here they are far more common.
# Efflux pump inh: inhibitors of Candida efflux pumps in yeast, primary screen, S. cerevisiae, Nile Red, multiplex | S. cerevisiae Candida pump triplex | inhibition, % at 10 µM | 0.44% of 330,000 active;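 active = plate passing quality check with inhibition over a set limit, or well fluorescence over plate mean plus 4 SD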;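 also: Nile Red retained in pooled yeast measured as flow cytometry median fluorescence; 0% = buffer negative control and 100% = Enniatin B positive control; higher means more Nile Red kept so more efflux inhibition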
# HGIII-sPLA2 inh: human group III sPLA2 inhibitors, primary screen, biochemical, QFRET, BODIPY PC-A2 liposome substrate; QFRET BODIPY PC-A2 liposome hydrolysis, fluorescence; Group 3 secretory phospholipase A2 (Homo sapiens), Q9NZ20; AID 743126, 2013; 0.56% of 370,000 active; inhibition, % at 12.2 µM;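 active = inhibition above mean plus 3 SD of compounds lying within the high and low control bounds, cut at about 19% in these data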;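 also: 0% = median of test compound wells and 100% = no enzyme DMSO wells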
# Target sequence (Q9NZ20 whole entry, looked up): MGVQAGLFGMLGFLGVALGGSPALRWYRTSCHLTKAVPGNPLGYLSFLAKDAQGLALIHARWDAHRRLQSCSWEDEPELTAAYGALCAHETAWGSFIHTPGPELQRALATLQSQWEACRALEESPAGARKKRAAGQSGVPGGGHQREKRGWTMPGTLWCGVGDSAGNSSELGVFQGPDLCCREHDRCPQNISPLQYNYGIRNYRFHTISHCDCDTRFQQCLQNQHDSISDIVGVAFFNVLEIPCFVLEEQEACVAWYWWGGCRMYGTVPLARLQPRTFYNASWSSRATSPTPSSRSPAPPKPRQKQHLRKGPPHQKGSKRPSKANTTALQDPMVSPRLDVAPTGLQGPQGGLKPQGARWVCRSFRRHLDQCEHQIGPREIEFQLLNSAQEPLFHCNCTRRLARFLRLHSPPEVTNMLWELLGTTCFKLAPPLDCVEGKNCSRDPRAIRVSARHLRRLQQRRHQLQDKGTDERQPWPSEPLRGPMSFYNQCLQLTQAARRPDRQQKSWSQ
# H9c2 TAG inh: inhibitors of triacylglycerol accumulation, primary screen, cell-based, uHTS, fluorescence, H9c2; H9c2 cells, Nile Red lipid (TAG) fluorescence; cells loaded with 200 µM oleic acid; inhibition, % at 12.5 µM; 0.66% of 230,000 active; AID 651582, 2012;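 active = pattern-corrected inhibition of lipid staining of at least 50% with the nuclear-stain viability signal not falling by more than 50%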;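 also: 0% = DMSO wells and 100% = triacsin C control wells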
# MT1-MMP act inh: blockers of MT1-MMP proenzyme processing, primary screen, HT1080 RFP-PRO-GFP cells, GFP/RFP fluorescence. GFP/RFP ratio change, % at 20 µM. Matrix metalloproteinase-14 (Homo sapiens), P50281. GFP/RFP ratio fluorescence, overnight; percent of plate control window, DMSO zero. 0.061% of 360,000 active;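 active = GFP/RFP ratio change of at least 30% with cell ATP level not reduced by more than half and red fluorescence within 50% of control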
#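 system = RFP-PRO-GFP reporter HT1080 cells | dosing = 20 µM single dose, 1% DMSO | timing = overnight cell settling, then overnight compound exposure, 37 °C, 5% CO2 | read-out basis = GFP/RFP fluorescence ratio | controls = DMSO and RFP-L50D-GFP cell wells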
# sPLA2 confirm: human group III sPLA2 inhibitors, confirmation, biochemical, QFRET, triplicate | 34% of 2,000 active | shares compounds with HGIII-sPLA2 inh | recombinant hGIII-sPLA2, BODIPY PC-A2 QFRET fluorescence | inhibition, % at 12.2 µM;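 active = mean inhibition across triplicates above the hit cutoff set in the earlier primary screen, cut at about 19% in these data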;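 also: 0% = enzyme with DMSO and 100% = DMSO wells lacking enzyme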
# BODIPY interf: 535nm fluorescence optical interference, confirmation, artefact control for HGIII-sPLA2 inhibitor project, biochemical, QFRET. shares compounds with HGIII-sPLA2 inh. BODIPY FL product fluorescence interference. inhibition, % at 12.2 µM. 8.5% of 2,000 active;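 active = average inhibition above the solvent-only control mean plus 3 SD, cut at about 6% in these data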;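 also: 0% = DMSO with substrate plus product and 100% = DMSO with substrate alone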
# BODIPY interf DR: 535nm fluorescence optical interference, dose response, artefact control for HGIII-sPLA2 inhibitor project, biochemical, QFRET | BODIPY FL product fluorescence interference, cell-free | IC50, µM | shares compounds with HGIII-sPLA2 inh | 240 tested, under 10 active;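 active = IC50 at or below 10 µM; inactive = IC50 above 10 µM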
# * = called active by the depositor; · = no result shown; ! = repeats disagree.
SMILES,Efflux pump inh,HGIII-sPLA2 inh,H9c2 TAG inh,MT1-MMP act inh,sPLA2 confirm,BODIPY interf,others
CN(C)C1=NCCN1CC1CCCCC1,0.2,5.7,2.3,2.5,·,·,
CCc1ccc(Nc2n[n+](-c3ccccc3)c(-c3ccc(N(CC)CC)cc3)s2)cc1,2.1,22.7*,·,-3.1,-22.0,-50.5,
CCN(CCN(C)C)C(=O)c1ccc2c(c1NCCO)C(=O)c1ccccc1C2=O,-0.1,5.2,11.5,14.8,·,·,
CCCCNC(=O)CCn1c(=O)c2ccccc2n(CC(=O)NCCc2ccc(OC)c(OC)c2)c1=O,0.0,21.5*,0.4,-2.2,-7.0,-14.9,
c1ccc2c(c1)c1c3n2CCNC3CCC1 (configuration not stated),0.5,25.9*,1.7,-1.1,29.9*,0.0,BODIPY interf DR=>122
Cc1c(C(=O)OCC(C)C)[nH]c2c1C(=O)CC(c1ccco1)C2 (configuration not stated),0.0,-4.6,·,8.9,·,·,
CCN(C(=O)C1CCN(c2ncccn2)CC1)c1ccccc1,·,0.7,·,·,·,·,
CCOC(=O)NC(NC(=S)Nc1ccc(OCC)cc1)C(Cl)(Cl)Cl (configuration not stated),-0.1,23.9*,·,24.5,9.4,-5.5,
O=C(NCC1CCCO1)C(=O)NCC(c1ccco1)N1CCN(c2ccc(F)cc2)CC1 (configuration not stated),1.9,21.5*,·,4.1,3.0,-17.7,
CN1/C(=C\C(=O)CSc2nnc(NCc3ccccc3)s2)C(C)(C)c2ccccc21,1.7,-1.1,·,7.2,·,·,
O=C(NC(=S)Nc1ccc(S(=O)(=O)N2CCCCC2)cc1)c1cccs1,0.3,19.2*,·,3.1,19.3*,-3.8,
Cc1cc(=O)[nH]c(SCc2ccc(Cl)cc2Cl)n1,0.1,-6.8,·,-1.8,·,·,
Cc1ccc(S(=O)(=O)CCSc2n[nH]c(=O)n2-c2ccccc2)cc1,0.3,5.5,6.7,2.8,·,·,
Nc1sc(-c2ccccc2)cc1C(=O)NCCN1CCOCC1,·,19.9*,·,0.6,6.7,-7.3,
CC(C1=CCCCC1)c1cnn(C)c1 (configuration not stated),·,2.3,·,·,·,·,
O=c1c(-c2ccco2)nc2ccccc2n1C(c1ccccn1)c1nc2ccccc2[nH]1 (configuration not stated),·,22.6*,·,1.7,5.5,-0.6,
O=c1[nH]c(C2CCN(S(=O)(=O)c3ccc(C(F)(F)F)cc3)CC2)nc2c1nnn2Cc1cccc(F)c1,-0.2,4.2,·,·,·,·,
O=S(=O)(c1ccc(NC(=S)NN=Cc2ccccc2O)cc1)N1CCCCC1,·,26.0*,1.9,8.0,33.3*,9.8*,
CSc1nnnn1-c1ccc(C(=O)O)cc1,-0.1,-2.0,-1.0,2.5,·,·,
COc1ccc(-c2ccc(C(=O)Nc3cccc(N(C)C)c3)c3occc23)c(C)c1,·,19.7*,20.0,1.6,15.9,7.7*,
Cc1ccccc1C(=O)NC(=S)Nc1ccccc1N1CCCC1,0.4,20.1*,-66.2,-2.3,27.1*,-6.6,
Cc1csc(Nc2nc(N)c(C(=O)Nc3cc(Cl)ccc3F)o2)n1,-0.1,-2.5,·,2.1,·,·,
O=C(NNC(=S)Nc1ccc(C(=O)O)c(O)c1)c1ccncc1,·,20.5*,-1.3,-0.6,6.2,-3.1,
CCOC1=CC2=C(C(=O)C(Cl)=CC2=O)[C@@H]2CN(S(=O)(=O)c3ccc(C)cc3)[C@@H](c3ccccc3)[C@H]12,·,30.7*,·,-0.2,69.2*,11.3*,
Cc1ccc(C)c(Oc2cc(NN3CCCCC3)c([N+](=O)[O-])cc2[N+](=O)[O-])c1,-0.1,10.3,5.2,-2.6,·,·,
SMILES,Efflux pump inh,HGIII-sPLA2 inh,H9c2 TAG inh,MT1-MMP act inh,sPLA2 confirm,BODIPY interf,others
COc1ccc(NC(=S)NC(=O)/C=C/c2ccc(F)cc2)cc1,-0.1,-0.8,·,-0.6,·,·,
O=C(NC(=S)NNC(=O)c1cc2ccccc2cc1O)c1ccco1,0.2,21.0*,-2.8,9.5,27.9*,1.8,BODIPY interf DR=>122
COc1cccc(-n2sc3c(c2=S)-c2cc(OC)ccc2NC3(C)C)c1,0.0,27.4*,-4.3,-5.7,17.1,0.0,
COc1cc(CNC23CC4CC(CC(C4)C2)C3)ccc1OCc1ccccc1,0.2,21.6*,7.1,3.2,-8.2,-32.9,
CCOc1ccc(OCCC(=O)Nc2ccc(N3CCOCC3)cc2N2CCOCC2)cc1,·,5.4,10.8,-0.7,·,·,
Cc1ccc2nc(-c3ccccc3)cc(C(=O)N3CCN(c4ccccc4O)CC3)c2c1,-0.2,-9.2,-4.3,-2.5,·,·,
CCOC(=O)C1(C)CCN1C(=O)Cc1ccc(OC)cc1 (configuration not stated),·,24.8*,-6.7,-1.0,7.1,-3.6,
CP(C)(=O)CCP(=O)(c1ccccc1)c1ccccc1,0.0,19.4*,·,-8.9,17.1,1.9,
CCOc1ccc(-n2c(SCC(=O)c3ccccc3Cl)nnc2-c2ccncc2)cc1,·,-49.3,·,·,·,·,
CCN(CC)c1ccc(-c2sc(Nc3ccccc3)n[n+]2-c2ccc(F)cc2)cc1,0.6,7.0,-24.4,-1.0,·,·,
CC(=O)NN1C(=O)/C(=C2/Sc3ccc(Cl)cc3N2C)SC1=S,0.1,20.0*,·,-2.9,15.6,-0.5,
CC(=O)Nc1c(C)ccc(CNC(=O)COc2cc(C)ccc2C)c1C,-0.1,20.9*,·,-10.7,-3.7,-11.8,
O=C(O)CC1(CC(=O)NCc2cc(F)cc3c2OCOC3)CCCCC1,0.0,19.5*,3.2,1.0,0.0,-2.0,
N#CC1=C(Nc2ccccc2Cl)SC2(CCCC2)NC1=O,·,·,·,2.3,·,·,
CCCCCCn1c(-c2ccc(Cl)cc2Cl)csc1=Nc1ccccc1,·,0.7,·,·,·,·,
C[C@H](O)[C@@H]1C(=O)N2CCc3c([nH]c4c(-c5ccc6c(c5)OCO6)cccc34)[C@@H]2C[C@@H]1N(C)C(=O)c1ccccc1F,·,-60.6,·,·,·,·,
COc1cc(C(=O)NNC(=S)NC(=O)c2ccccc2C)cc(OC)c1OC,2.5,26.1*,·,9.0,25.0*,-13.1,
CC1(C)O[C@@H]2C[C@H]3[C@@H]4CCC5=CC(=O)C=C[C@]5(C)[C@@]4(F)[C@@H](O)C[C@]3(C)[C@]2(C(=O)CO)O1,0.0,2.1,36.3,-2.4,·,·,
O=C(NNC(=S)NC(=O)C12CC3CC(CC(C3)C1)C2)c1ccncc1,-0.1,23.9*,·,-4.0,31.0*,-18.1,BODIPY interf DR=>122
CNc1nc(N)c([N+](=O)[O-])c(Nc2cccc(OC)c2)n1,·,-2.1,·,·,·,·,
